Columns and labels:
[1] = target: T1, Tyrosinase (Agaricus bisporus, UniProt O42713); experiment: (§1) Inhibition of mushroom tyrosinase using L-tyrosine as substrate after 30 mins by spectrophotometric analysis
T1 sequence (O42713 whole entry): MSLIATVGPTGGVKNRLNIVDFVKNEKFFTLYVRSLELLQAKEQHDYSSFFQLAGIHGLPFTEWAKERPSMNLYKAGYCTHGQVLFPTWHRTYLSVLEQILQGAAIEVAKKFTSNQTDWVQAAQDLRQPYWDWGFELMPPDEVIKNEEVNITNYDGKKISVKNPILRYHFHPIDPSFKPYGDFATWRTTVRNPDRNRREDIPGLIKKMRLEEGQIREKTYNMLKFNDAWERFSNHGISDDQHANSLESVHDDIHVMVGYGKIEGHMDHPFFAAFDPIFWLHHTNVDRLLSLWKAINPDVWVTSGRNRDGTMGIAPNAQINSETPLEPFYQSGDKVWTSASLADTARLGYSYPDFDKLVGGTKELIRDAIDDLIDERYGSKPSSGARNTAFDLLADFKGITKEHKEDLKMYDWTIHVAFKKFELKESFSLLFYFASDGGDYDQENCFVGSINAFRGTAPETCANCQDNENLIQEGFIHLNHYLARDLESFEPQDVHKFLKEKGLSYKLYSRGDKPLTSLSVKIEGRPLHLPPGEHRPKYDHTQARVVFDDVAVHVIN
In short: (§2)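 Mushroom tyrosinase (1000 units) was added to assay mixture containing 1 mM L-tyrosine in 50 mM phosphate buffer, pH 6.5. Incubation ran 30 min at 25 °C, and dopachrome was read at 492 nm. Dose-dependent inhibition was run in triplicate at three doses. IC50 was taken from the inhibitor concentration versus product formation curve.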

[2] = target: T2, Tyrosinase (Agaricus bisporus) (UniProt O42713); experiment: as §1; in short: as §2
T2 sequence (whole entry): T1 sequence (O42713 whole entry)

[3] = target: T2, Tyrosinase (Agaricus bisporus); experiment: Inhibition of mushroom tyrosinase using L-tyrosine as substrate at 10 uM after 30 mins by spectrophotometric analysis
In short: (§3)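 Mushroom tyrosinase (20 µL of 1000 units aqueous solution) in a 200 µL mixture with 1 mM L-tyrosine in 50 mM phosphate buffer, pH 6.5. Incubated 30 min at 25 °C; dopachrome read at 492 nm. Percent inhibition was measured at three doses per compound, in triplicate, to build dose–response curves.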

[4] = target: T2, Tyrosinase (Agaricus bisporus); experiment: Inhibition of mushroom tyrosinase using L-tyrosine as substrate at 20 uM after 30 mins by spectrophotometric analysis
In short: (§4)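 Mushroom tyrosinase (1000 units) was added to a mixture of 1 mM L-tyrosine and 50 mM phosphate buffer, pH 6.5, with test compound at the stated concentration. After 30 min at 25 °C, dopachrome formation was measured spectrophotometrically at OD492 and expressed as percent inhibition. Values are means ± S.E. of three experiments.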

[5] = target: T2, Tyrosinase (Agaricus bisporus); experiment: Inhibition of mushroom tyrosinase using L-tyrosine as substrate at 1 uM after 30 mins by spectrophotometric analysis; in short: as §3
[6] = target: T2, Tyrosinase (Agaricus bisporus); experiment: Inhibition of mushroom tyrosinase using L-tyrosine as substrate at 30 uM after 30 mins by spectrophotometric analysis; in short: as §4
[7] = target: T2, Tyrosinase (Agaricus bisporus); experiment: Inhibition of mushroom tyrosinase using L-tyrosine as substrate at 0.5 uM after 30 mins by spectrophotometric analysis; in short: as §3
[8] = target: T2, Tyrosinase (Agaricus bisporus); experiment: Inhibition of mushroom tyrosinase using L-tyrosine as substrate at 5 uM after 30 mins by spectrophotometric analysis; in short: as §4
[9] = target: T2, Tyrosinase (Agaricus bisporus); experiment: Inhibition of mushroom tyrosinase using L-tyrosine as substrate at 50 uM after 30 mins by spectrophotometric analysis; in short: as §4
[10] = target: T2, Tyrosinase (Agaricus bisporus); experiment: Inhibition of mushroom tyrosinase using L-tyrosine as substrate at 15 uM after 30 mins by spectrophotometric analysis; in short: as §4
[11] = target: T2, Tyrosinase (Agaricus bisporus); experiment: Inhibition of mushroom tyrosinase using L-tyrosine as substrate at 80 uM after 30 mins by spectrophotometric analysis; in short: as §4

Row | Compound | IC50 [1] [µM] | inhibition [2] | inhibition [9] [%] | other results
1 | Oc1ccc(/C=C/c2cc(O)cc(O)c2)cc1 [RESVERATROL] | 26.6 | Dose-dependent effect |  | inhibition [3]: 38%; inhibition [4]: 47.3%; inhibition [5]: 16.3%; inhibition [6]: 47.8%; inhibition [7]: 13.7%; inhibition [8]: 27.1%
2 | COc1ccc(OC)c(/N=N/c2ccc(O)cc2O)c1 |  |  | 27.8 | 
3 | Oc1cc(O)cc(/N=N/c2ccc(O)cc2O)c1 |  |  | 41.5 | 
4 | COc1ccc(OC)c(/N=N/c2ccc(O)c(OC)c2)c1 |  |  | 0.44 | 
5 | Oc1ccc(/N=N/c2cc(O)cc(O)c2)cc1 | 36.3 | Dose-dependent effect | 72.8 | inhibition [6]: 44.3%; inhibition [10]: 7.6%
6 | COc1cc(/N=N/c2ccc(O)c(OC)c2)cc(OC)c1 |  |  | 1.03 | 
7 | COc1cc(/N=N/c2ccc(O)cc2)cc(OC)c1 | 50.2 | Dose-dependent effect | 56.2 | inhibition [4]: 46%; inhibition [11]: 61.4%; inhibition [8]: 8.4%

More lines, main results first:

Row | IC50 [1] [µM] | inhibition [2] | inhibition [9] [%] | Compound | other results
8 |  |  | 8.9 | COc1cc(/N=N/c2ccc(O)cc2OC)cc(OC)c1 | 
9 |  |  | 48.5 | COc1cc(/N=N/c2ccc(O)cc2O)cc(OC)c1 | 
10 |  |  | 6.38 | COc1ccc(/N=N/c2cc(OC)ccc2OC)c(O)c1 | 

— ChEMBL document CHEMBL2203153, “Synthesis of novel azo-resveratrol, azo-oxyresveratrol and their derivatives as potent tyrosinase inhibitors” (Bioorg Med Chem Lett, 2012)
